# Compound activity from PubChem BioAssay.
# Sampled rows, rich in hits. Any-hit rate of the full collection: about 3.4%.
# GPR7 antagonist: GPR7 receptor antagonists, primary screen, cell-based, fluorescence, single concentration; Neuropeptides B/W receptor type 1 (Homo sapiens), P48145; GPR7-expressing cells, fluorescence antagonist assay; inhibition, % at 4.4 µM; hit rate 1.1% among 290,000; in the data active = inhibition above about 16%, passing the limit was not always enough;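 also: cells stimulated with the agonist NPW; 0% = agonist with vehicle and 100% = vehicle without agonist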
# Target sequence (P48145 whole entry, looked up): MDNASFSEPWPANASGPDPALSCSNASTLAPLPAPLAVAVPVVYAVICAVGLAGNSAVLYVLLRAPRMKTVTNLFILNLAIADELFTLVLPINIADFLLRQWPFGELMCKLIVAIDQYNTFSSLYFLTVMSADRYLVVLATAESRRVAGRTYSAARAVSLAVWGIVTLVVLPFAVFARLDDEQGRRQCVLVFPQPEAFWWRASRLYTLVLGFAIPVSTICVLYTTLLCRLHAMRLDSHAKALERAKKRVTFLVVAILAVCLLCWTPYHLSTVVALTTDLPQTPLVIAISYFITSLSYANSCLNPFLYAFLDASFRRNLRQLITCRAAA
# TAAR1 ag: human TAAR1 agonists, primary screen, Fluo-8 calcium fluorescence, CHO RD-HGA16 cells; vehicle wells 0%, saturating PEA agonist 100%; activation, % at 3 µM; hit rate 0.99% among 360,000; AID 624467, 2012;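 active = activation above the mean activation of all test compounds in the run plus 3 SD, cut at about 38% in these data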
# Target sequence (Q96RJ0 whole entry, looked up): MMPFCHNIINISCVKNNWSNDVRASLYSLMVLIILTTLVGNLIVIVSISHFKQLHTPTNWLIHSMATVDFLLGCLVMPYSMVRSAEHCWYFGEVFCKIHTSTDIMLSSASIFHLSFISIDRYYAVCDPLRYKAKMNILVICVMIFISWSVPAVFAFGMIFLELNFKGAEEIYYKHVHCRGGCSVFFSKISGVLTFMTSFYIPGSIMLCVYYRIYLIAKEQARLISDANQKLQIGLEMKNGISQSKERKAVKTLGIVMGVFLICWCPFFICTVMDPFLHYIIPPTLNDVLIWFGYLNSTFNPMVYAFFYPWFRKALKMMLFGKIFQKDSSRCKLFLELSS
#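 Signal – calcium-sensitive Fluo-8 signal, excitation 470-495, emission 515-575 nm · System – RD-HGA16 (CHO) cells co-expressing Gα16 and hTAAR1 · Incubation – 17-24 h seeding, 75 min 37 °C dye, 30 min RT · Compound dosing – 3 µM single concentration · Repeats – no replicates (n 1)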
# TRPN1 ag: zebrafish TRPN1 channel agonists, primary screen, cell-based, HEK293, calcium fluorescence; activation, % at 3 µM; transient receptor potential cation channel N1 (TRPN1/NompC), Danio rerio; HEK293 zebrafish TRPN1-YFP, Fluo-8 calcium fluorescence; 100% = response to 87 µM carbachol; hit rate 0.18% among 220,000; AID 1424, 2008;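 active = activation above its plate's cutoff, the mean activation of test wells on that plate plus 3 SD, cut at about 19% in these data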;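 also: 0% = DMSO alone and 100% = 87 µM carbachol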
#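 System: zebrafish TRPN1-YFP in HEK293 cells / Dosing: 3 µM single point / Timing: dye loading 1 h at 37 °C, then 30 min room temperature / Signal: Fluo-8 calcium fluorescence, excitation 470-495 nm, emission 515-575 nm / Read-out basis: percent activation from peak over basal fluorescence ratio, control-normalized / Control set: high carbachol 87 µM, low DMSO alone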
# LANA-H2A inh: blockers of LANA interaction with H2A/H2B – biochemical, FP readout, HTS, primary screen; inhibition, % (test concentration not listed); Protein LANA1 (Human herpesvirus 8 type P (isolate GK18)), Q9QR71; cell-free LANA-H2A/H2B peptide, fluorescence polarization; hit rate 0.6% among 320,000; AID 2629, 2010; in the data active = inhibition mostly above about 10%, no sharp cut-off; inactive = mostly below about 6.7%
# TAAR1 antag: human TAAR1 antagonists, primary screen, Fluo-8 calcium fluorescence, CHO RD-HGA16 cells. Trace amine-associated receptor 1 (Homo sapiens), Q96RJ0. hit rate 1.5% among 360,000. antagonist. AID 624466, 2012. inhibition, % at 3 µM;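 active = inhibition above a per-plate cutoff, the mean inhibition of test compounds on that plate plus 3 SD, cut at about 49% in these data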;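 also: 0% = DMSO plus EC80 beta-PEA response and 100% = DMSO alone without agonist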
#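 test system = CHO RD-HGA16 cells bearing hTAAR1 | replication = singlicate | controls = DMSO-only wells and EC80 β-PEA-stimulated wells | reagent = EC80 β-phenethylamine stimulus | read-out basis = percent inhibition of PEA-evoked calcium signal, max/basal emission ratio | schedule = seeding 17-24 h prior, 75-min 37 °C, 30-min RT dye loading | signal = kinetic Fluo-8 calcium fluorescence measurement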
# TRPML3 ag: human TRPML3 channel agonists, primary screen, cell-based, HEK293 TRPML3-YFP, Fluo-8 calcium fluorescence, 3 µM; 100% = the carbachol control signal; activation, % at 3 µM; hit rate 0.29% among 220,000; AID 1448, 2008;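 active = activation above its plate's cutoff, the mean activation of the plate's test wells plus 3 SD, cut at about 12% in these data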;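 also: 0% = DMSO only wells and 100% = carbachol wells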
#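 Material: TRPML3-YFP stable HEK293 cells | Dosing: One concentration, 3 µM nominal, 0.3% DMSO | Timing: 125 s total fluorescence read per well | Technique: Fluo-8 calcium dye fluorescence, ex 470-495, em 515-575 nm | Measure: Percent activation from peak-to-basal fluorescence ratio, scaled between DMSO and carbachol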
# TAAR1 ag conf: human TAAR1 agonists, retest of hits, confirmation, Fluo-8 calcium fluorescence, CHO RD-HGA16 cells. shares compounds with TAAR1 ag. scaled: DMSO 0%, maximal phenethylamine 100%. activation, % at 3 µM. hit rate 82% among 2,400. AID 651783, 2012;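 active = activation above a cutoff set at the run's mean compound activation plus 3 SD, cut at about 39% in these data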
# Ga16 ag counter: nonselective calcium mobilization agonists, CHO-Ga16 cells, counter-screen for hTAAR1 agonist project, cell-based, fluorescence, CHO-Ga16 parental line | shares compounds with TAAR1 ag | Fluo-8 calcium fluorescence; normalized to maximal ATP response, DMSO zero | activation, % at 3 µM | hit rate 50% among 2,400;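 active = activation above the run cutoff, the mean activation over all tested wells plus 3 SD, cut at about 12% in these data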;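 also: 0% = DMSO wells and 100% = maximal ATP response on the peak over basal ratio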
# TAAR1 desens: TAAR1 desensitization by agonist hits, confirmation, counter-screen for TAAR1 agonist project, cell-based, fluorescence, tachyphylaxis; CHO RD-HGA16 hTAAR1, Fluo-8 calcium, beta-PEA response inhibition; hit rate 46% among 2,400; shares compounds with TAAR1 ag; inhibition, % at 3 µM;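 active = inhibition above the run cutoff, the mean inhibition of all test compounds plus 3 SD, cut at about 49% in these data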;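 also: beta-PEA stimulus applied at its EC80; loss of beta-PEA calcium signal after compound pretreatment read as receptor desensitization; 0% = DMSO with beta-PEA at EC80 and 100% = DMSO alone without agonist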
# Ga16 antag count: inhibition of ATP-evoked calcium response in CHO-Ga16 cells, counter-screen for TAAR1 agonist project, cell-based, fluorescence; shares compounds with TAAR1 ag; CHO-Ga16 ATP-induced calcium, Fluo-8 fluorescence; inhibition, % at 3 µM; hit rate 39% among 2,400; AID 651952, 2012;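 active = inhibition above the plate's mean compound inhibition plus 3 SD, computed per plate, cut at about 22% in these data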;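 also: 0% = EC80 ATP with DMSO and 100% = DMSO wells without ATP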
# The depositor's hits bear a star; · = not tested or not shown.
SMILES,GPR7 antagonist,TAAR1 ag,TRPN1 ag,LANA-H2A inh,TAAR1 antag,TRPML3 ag,TAAR1 ag conf,Ga16 ag counter,TAAR1 desens,Ga16 antag count
C[C@@H]1COc2cc(N3CCCCC3)ccc2S(=O)(=O)N1,·,1.2,·,·,16.8,·,·,·,·,·
COc1cc(CNCCc2ccccc2)cc(Br)c1OCC(=O)Nc1ccccc1C,15.9,87.8*,0.6,-7.2,59.0*,1.3,92.0*,20.7*,75.7*,33.7*
COc1ccc(CC(=O)N2CCN(c3ccccc3F)CC2)cc1OC,0.9,5.7,·,1.1,12.4,·,·,·,·,·
CC1(C)OC(=O)C2=C(C[C@@H](C3CCCCC3)O[C@H]2c2ccccc2)O1,·,-1.4,·,·,7.3,·,·,·,·,·
CCOC(=O)c1c(NS(=O)(=O)c2cccc(OC)c2)sc2c1CCC2,-7.1,54.8*,-1.3,-0.9,10.1,0.3,64.2*,53.6*,42.4,26.0*
Cc1cc(N2CCNC[C@@H]2C)ccc1N1CCN(Cc2ccccc2)[C@H](C)C1,·,9.9,·,·,-7.9,·,·,·,·,·
CC(=O)Nc1ccc2c(c1)Cc1cc(N3C(=O)C=CC3=O)ccc1-2,·,58.9*,·,·,51.6*,·,34.0,29.0*,47.6,53.6*
O=C(CCN1CCN(c2ccccc2)CC1)c1ccc(Cl)cc1,-8.5,0.0,·,2.4,-28.4,·,·,·,·,·
CC(=NNc1cc(C)c2cc(C)ccc2n1)c1ccccn1,·,23.5,·,·,38.6,·,·,·,·,·
CCN(CC)c1ccc2cc(-c3nc(-c4ccc(OC)cc4)cs3)c(=O)oc2c1,13.4,450.5*,64.0*,8.5,104.8*,66.6*,355.2*,606.4*,88.8*,96.3*
COc1ccc(CN2CCNC(=O)C2CC(=O)N(C)CCCN2CCOCC2)cc1C (centres undefined),-15.6,0.0,·,0.3,11.0,·,·,·,·,·
O=C(Nc1ccncc1)Nc1ccc(Cl)cc1,-4.0,65.5*,·,-0.1,50.4*,·,90.8*,17.2*,83.6*,21.2
CN(C)C(=O)C[C@H]1C[C@@H]2c3cc(NC(=O)NC4CCCC4)ccc3O[C@@H]2[C@@H](CO)O1,·,-0.2,·,·,-8.2,·,·,·,·,·
COc1ccc2ccccc2c1-c1sc(Nc2ccccc2)n[n+]1-c1ccc(F)cc1,5.6,64.0*,·,-2.2,-11.7,·,51.8*,25.4*,46.1,37.0*
CSc1ccc(C(=O)NC2CCSc3ccccc32)cc1 (centres undefined),22.7,64.7*,·,-1.6,89.3*,·,52.6*,47.6*,66.1*,62.4*
O=C1/C(=C/c2ccc(N3CCCC3)cc2)NC(=S)N1C1CC1,2.9,177.5*,9.4,-14.0,99.1*,6.7,58.4*,61.1*,70.8*,70.5*
O=C(Cn1nnc2ccccc21)N/N=C\c1cccs1,2.1,45.5*,0.8,3.2,19.9,1.3,81.9*,4.5,43.1,3.3
COC(=O)C1=NN(C(=O)c2cccc(Br)c2)C(O)(c2ccc(Cl)cc2)C1 (centres undefined),-13.4,93.2*,20.7*,-3.7,70.6*,3.1,95.2*,66.9*,75.7*,61.5*
Cc1cc(Oc2cccnc2)ccc1NC(=O)Cc1c(C)[nH]c2ccccc12,·,-2.3,·,·,13.4,·,·,·,·,·
CCC1CCc2sc(C(=O)NCC(c3ccc(OC)cc3)N3CCCC3)cc2C1 (centres undefined),·,46.3*,·,-0.3,-21.9,·,42.3*,5.1,19.9,15.6
CCOC(=O)C(=CNc1ccc(N2CCCCC2)c(S(=O)(=O)Nc2ccccc2OC)c1)C(=O)OCC,·,9.6,·,·,4.8,·,·,·,·,·
N#Cc1ccc(N=c2ssnc2Cl)cc1,3.3,47.6*,0.2,-5.7,10.8,0.0,52.8*,44.0*,28.1,25.3*
CCN(CC(=O)Nc1ccc(NC(C)=O)cc1)C(=O)c1ccc2ccccc2c1,·,5.4,·,0.9,-29.6,·,·,·,·,·
CN[C@@H](CO)C(=O)NC[C@H]1O[C@@H](n2cnc3c(=O)[nH]c(N)nc32)[C@H](O)[C@@H]1O,·,0.4,·,·,8.1,·,·,·,·,·
O=[N+]([O-])c1ccc(OC2OCC(O)C(O)C2O)cc1 (centres undefined),·,3.5,·,·,-23.9,·,·,·,·,·
SMILES,GPR7 antagonist,TAAR1 ag,TRPN1 ag,LANA-H2A inh,TAAR1 antag,TRPML3 ag,TAAR1 ag conf,Ga16 ag counter,TAAR1 desens,Ga16 antag count
CCCCNC(=O)c1[nH]c(C2CCNCC2)nc1-c1cccc(C(F)(F)F)c1,·,-0.2,·,·,-4.7,·,·,·,·,·
Cc1ccc(Cn2cccc(NC(=O)NC3CCCCC3)c2=O)cc1,3.2,35.3,2.4,1.3,-13.9,0.9,·,·,·,·
COc1ccc2cc(C(c3nnnn3C3CCCC3)N3CCc4ccccc4C3)c(=O)[nH]c2c1 (centres undefined),-5.8,45.7*,0.1,-1.9,-1.6,0.7,38.7*,2.8,3.3,13.1
COc1cccc(Nc2nc(C(C)N)cs2)n1 (centres undefined),·,84.7*,·,·,76.9*,·,94.2*,0.5,79.3*,6.0
COc1ccc(NC(=O)c2cc(-c3cccs3)on2)cc1,1.8,2.4,·,2.5,-15.0,·,·,·,·,·
CC(OC(=O)c1cc2sccc2n1C)C(=O)NCc1ccc(F)cc1 (centres undefined),-0.1,49.9*,-0.9,-0.6,51.4*,-0.7,17.8,17.3*,4.0,10.4
COc1ccc(C(CNC(=O)c2cccc(N(C)C)c2)N2CCCC2)cc1 (centres undefined),-4.1,-0.7,-0.3,-5.6,-6.7,-0.1,·,·,·,·
Cc1cc(C)c2c(=O)n(CC(=O)Nc3cccc(Cl)c3C)sc2n1,20.5,102.8*,21.4*,-1.0,85.5*,10.9,96.5*,72.3*,88.7*,74.9*
